High-throughput results from PubChem BioAssay.
This is a sample that favours compounds with a hit; in the whole collection about 10% have one here.
PMI act satM6P: activators of human phosphomannose isomerase at near-saturating mannose 6-phosphate; P34949; coupled PMI enzyme assay, resazurin fluorescence, 20 min; hits give high values; 1 = untreated enzyme, 0 = substrate-free blank; activation factor at 20 µM; 190,000 compounds, 0.34% hits;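 active = activation factor of 2 or more at 20 µM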
Target sequence (P34949 whole entry, looked up): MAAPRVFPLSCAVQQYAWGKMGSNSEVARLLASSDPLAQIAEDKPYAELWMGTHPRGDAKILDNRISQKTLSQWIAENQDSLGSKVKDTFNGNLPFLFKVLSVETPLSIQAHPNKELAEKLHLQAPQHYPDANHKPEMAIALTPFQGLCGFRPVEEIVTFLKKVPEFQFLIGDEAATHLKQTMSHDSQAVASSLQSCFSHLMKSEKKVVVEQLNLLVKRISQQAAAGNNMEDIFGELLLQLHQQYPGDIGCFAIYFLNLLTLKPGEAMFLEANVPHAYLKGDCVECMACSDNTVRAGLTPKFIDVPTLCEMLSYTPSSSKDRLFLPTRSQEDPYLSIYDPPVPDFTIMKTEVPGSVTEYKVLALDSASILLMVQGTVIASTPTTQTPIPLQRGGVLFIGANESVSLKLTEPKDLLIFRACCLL
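Test system: human phosphomannose isomerase with PGI, G6PDH, diaphorase coupling enzymes / Doses: 20 µM compound, 1% DMSO / Times: enzyme reaction with compound 20 min at room temperature / Measured by: Diaphorase-driven resazurin-to-resorufin fluorescence, excitation 544, emission 590 nm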
Diaphorase act: diaphorase activation or chemical reduction counter-screen | 190,000 compounds, 0.005% hits | Diaphorase/resazurin coupled assay, resorufin fluorescence, 16 min; hits give high values; 1 = vehicle wells, 0 = NADH-free wells | AID 1229 | activation factor at 20 µM;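 active = diaphorase activity raised at least twofold by the compound at 20 µM; inactive = activation factor below 2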
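test system = bacterial diaphorase enzyme (C. kluyveri) | quantity = enzyme 0.07 U/mL final | reagent = NADH substrate 0.114 mM plus resazurin dye 0.1 mM, final | incubation = 16 min enzyme reaction, ambient temperature | buffer or medium = HEPES pH 7.4 buffer with MgCl2 and Tween 20 | signal = fluorescence of resorufin, 544 nm excitation, 590 nm emission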
WT yeast gro inh: growth inhibition of WT yeast, mitochondrial fusion screen; mitochondrial fusion phenotypic screen, WT strain; inhibition, % at 10 µM; 190,000 compounds, 2.1% hits; AID 1362; in the data active = inhibition above about 58%; tested in S. cerevisiae
PMI activator: increases human mannose-6-phosphate isomerase activity; purified human PMI, coupled resazurin fluorescence, 20 min; hits give high values; 1 = vehicle control, 0 substrate-free wells; activation factor at 20 µM; 190,000 compounds, 0.005% hits;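 active = activation factor of 2 or more at 20 µM, relative to plate controls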
Lmaj promast: Leishmania major promastigote growth inhibition | Leishmania major promastigotes, resazurin fluorescence viability | inhibition, % at 10 µM | 200,000 compounds, 9% hits | AID 1063; in the data active = inhibition above about 50%;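 also: promastigotes grown with compound for 44 hours at 28 °C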
The depositor's hits bear a star; / = no result given.

SMILES | PMI act satM6P | Diaphorase act | WT yeast gro inh | PMI activator | Lmaj promast
CCN(CC)c1ccc(/C=N/NC(=O)c2c(Cl)cnn2C)c(O)c1 | 1.1 | 0.9 | -7 | 1.1 | 99*
Cc1ccc(NC2=C(NC(=O)c3ccccc3)C(=O)c3ccccc3C2=O)cc1Cl | 0.9 | 0.6 | 68* | 0.8 | 98*
CCCC(=O)Nc1cccc(-c2nc3ccccc3c(=O)o2)c1 | 1 | 0.8 | -1 | 0.9 | -5
O=C1/C(=C/c2ccc(Cl)cc2)NC(=S)N1Cc1cccnc1 | 1 | 0.9 | 22 | 1 | 84*
CCOc1ccccc1-n1c(SCC(=O)N2CCCc3ccccc32)nnc1-c1cccnc1 | 1.1 | 0.9 | 1 | 1 | 53*
O=C1/C(=C/c2ccc(N3CCOCC3)o2)SC(=Nc2ccccc2)N1CCc1c[nH]c2ccccc12 | 0.8 | 0.8 | 57 | 0.8 | 100*
O=C(CCl)N=c1sccn1Cc1ccc(Cl)cc1Cl | 1.1 | 0.9 | -13 | 1.2 | 86*
CCCNC(=O)COc1ccc(S(=O)(=O)Nc2ccc(C)cc2)cc1 | 1.1 | 1 | -11 | 1 | 3
CC(=O)N1N=C(c2cccc(Cl)c2)OC1c1ccc(C(C)C)cc1 (centres undefined) | 1 | 0.8 | 78* | 0.9 | -5
COc1ccc(C(=O)NNC(=O)CN2CCC(n3nnc4cc(F)ccc43)CC2)cc1 | 1.1 | 0.9 | -12 | 1 | 50*
CCCC1C2CN(C(C)C)CC=C2C(C#N)=C(N)C1(C#N)C#N (centres undefined) | 0.4 | 0.7 | 39 | 0.7 | 76*
Cc1sc(NC(=O)c2ccco2)c(C(c2cccnc2)N2CCN(C)CC2)c1C (centres undefined) | 1 | 0.9 | 7 | 1 | 9
COc1ccc(CSc2nncn2C)cc1[N+](=O)[O-] | 1 | 1 | 12 | 1 | 52*
CN1CCN(C(=O)C(C(=O)c2ccc(F)cc2)n2ccccc2=O)CC1 (centres undefined) | 0.9 | 1 | 7 | 1 | -4
CCOC(=O)N/N=C/c1c(F)cccc1F | 0.9 | 1 | -6 | 0.9 | 11
COc1ccc(/C(N)=N/OC(=O)CN(C)S(=O)(=O)c2ccc(C)cc2)cc1 | 0.9 | 0.9 | 5 | 0.8 | 1
CCOC(=O)N1CCC(NCCNC(=O)c2ccc(Cl)cc2)CC1 | 0.9 | 0.8 | -8 | 0.7 | 91*
CCOC(=O)COc1c(/C=N\O)cc(Cl)cc1OC | 0.9 | 0.9 | 12 | 1 | -8
Cc1ccc(OCCCn2ccnc2)cc1C | 1 | 1 | 44 | 0.9 | 100*
O=C(CSc1nc2ccsc2c(=O)n1Cc1ccccc1)NCC1CCCO1 (centres undefined) | 0.9 | 0.9 | -8 | 1 | 12
O=C(c1ccc(Cl)cc1)N1CCC(O)(CSc2ccc(Cl)cc2)CC1 | 0.8 | 0.8 | 61* | 0.8 | -4
CCCCNS(=O)(=O)c1ccc(NC(=O)C(Sc2ccccc2)c2ccccc2)cc1 (centres undefined) | 0.9 | 0.8 | 17 | 0.8 | 79*
N=c1c2c(n(Cc3ccc(Cl)c(Cl)c3)c3c1CCC3)CCCC2 | 0.9 | 0.9 | 72* | 0.9 | 100*
Cc1nc(-c2ccc(NC(=O)c3ccccc3C)cc2)cs1 | 1 | 0.9 | 21 | 1 | 50*
CCOC(=O)/C(C#N)=C/c1cc2ccccc2nc1N1CCCCC1 | 1 | 0.9 | 49 | 0.9 | 88*
SMILES | PMI act satM6P | Diaphorase act | WT yeast gro inh | PMI activator | Lmaj promast
O=C(CC1NCCc2ccccc21)Nc1ccc(Oc2ccccc2)cc1 (centres undefined) | 1 | 1 | 20 | 0.9 | 99*
O=S(=O)(NC1CCCCC1NS(=O)(=O)c1ccc(F)cc1)c1ccc(F)cc1 (centres undefined) | 1 | 1 | -8 | 0.9 | 4
CN(C)CCCN(C(=O)c1ccc(S(=O)(=O)N(C)C)cc1)c1nc2cc3c(cc2s1)OCO3 | 0.9 | 0.9 | -1 | 1 | 10
Cn1c(O)c(N=NC(=O)Cn2ccc(C(F)(F)F)n2)c2ccccc21 | 1 | 0.8 | 4 | 1.1 | 58*
CCOc1ccc(N(C(=O)C2CCCO2)C2C=CS(=O)(=O)C2)cc1 (centres undefined) | 1 | 1.1 | -13 | 1.1 | 0
C(#CC12CC3CC(CC(C3)C1)C2)CN1CCOCC1 | 1 | 0.9 | -8 | 1.1 | 7
COC(=O)CNC(=O)c1sc2ncn(CC(=O)Nc3ccc(C)c(Cl)c3)c(=O)c2c1C | 1 | 0.8 | -5 | 1 | 14
COc1ccc(CCN(Cc2ccccn2)C(=S)Nc2cccc(SC)c2)cc1OC | 0.8 | 0.7 | 41 | 0.8 | 15
Cc1ccc(OCCCCN2CCC(C)CC2)c(Br)c1 | 1.2 | 1 | 37 | 1.1 | 100*
Cc1ccc(CN2CCSc3ccc(C(=O)NCc4cccnc4)cc32)cc1 | 0.9 | 0.7 | 36 | 0.9 | 10
O=C(NCc1nc2ccccc2[nH]1)C1=C[C@H](c2ccccc2)C[C@H](OCc2ccc(CO)cc2)O1 | 0.9 | 0.9 | 13 | 0.9 | 14
COc1cc2c(cc1OC)CN(CCC(=O)c1ccc(Br)cc1)CC2 | 0.6 | 0.9 | 13 | 0.6 | 61*
O=C(NCC1CCCO1)C(c1cccs1)N(C(=O)Cn1nnc(-c2cccs2)n1)C1CCCC1 (centres undefined) | 0.7 | 0.6 | -2 | 0.8 | 0
O=C(N/N=C/c1sc(N2CCOCC2)nc1-c1ccccc1)c1ccccc1Cl | 1.1 | 1.1 | 6 | 1.1 | 2
Cc1nc2ccsc2c(=O)n1-c1ccc(Cl)cc1 | 0.9 | 0.9 | 2 | 1 | -3
Cc1c(NC(=O)CN2C(=O)NC3(CCC(C)CC3)C2=O)c(=O)n(-c2ccccc2)n1C (centres undefined) | 0.9 | 0.9 | 11 | 0.9 | -9
Cc1ccc(-c2c[n+](Cc3ccc(Cl)c(Cl)c3)c3n2CCC3)cc1 | 1.1 | 1 | -8 | 1.1 | 100*
CN1CC=C2C(C#N)=C(N)C(C#N)(C#N)[C@H](c3cccc(Cl)c3)C2C1 (some centres undefined) | 0.8 | 0.7 | 7 | 0.8 | 9
CCCC(=O)NC(=S)Nc1ccc(N2CCOCC2)c(Cl)c1 | 0.9 | 0.8 | 16 | 1 | 60*
Cc1ccc(C(=O)NC(=S)Nc2ccccc2C(F)(F)F)cc1C | 0.8 | 0.7 | 80* | 0.7 | 1
O=C(COC(=O)c1ccc(Cl)c([N+](=O)[O-])c1)Nc1ccccc1OC(F)F | 1 | 0.9 | 0 | 1 | 58*
O=C(O)/C=C/c1ccc([N+](=O)[O-])o1 | 1.1 | 0.9 | -15 | 1.4 | -5
COC(=O)Cn1c(=NC(=O)c2ccc([N+](=O)[O-])s2)sc2cc(Br)ccc21 | 1 | 1 | 77 | 1 | 100*
CC1C(C)C(O)(c2ccccc2)CCN1C (centres undefined) | 0.9 | 0.9 | 5 | 1 | 69*
COc1cc(C(=O)Nc2ccc(S(=O)(=O)N3CCCCC3C)cc2)cc(OC)c1OC (centres undefined) | 0.8 | 0.8 | 4 | 0.9 | 20
COc1cccc(S(=O)(=O)NCc2ccc(C(=O)Nc3ccc(Cl)c(Cl)c3)cc2)c1 | 1.2 | 0.9 | 6 | 1 | 20
